# Assay outcomes deposited in PubChem BioAssay by several laboratories.
# hiPSC survival: increases survival of single human iPS cells | hiPSC single-cell survival, ATPlite luminescence; 100% = ROCK inhibitor wells, 0% = DMSO | survival enhancement, % at 20 µM | actives 0.044% (n = 360,000) | AID 602274; in the data active = survival enhancement above about 18%;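 also: cells exposed to compounds for 16 hours before the ATP read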
# PG9 binder: PG9 antibody binding by small molecule; TR-FRET gp120-PG9 antibody binding; inhibition, % at 6.7 µM; actives 0.43% (n = 360,000); in the data active = inhibition above about 8.5%
# ABCB6 inh MLPCN: blocks the human ABCB6 transporter; Q9NP58; K562-ABCB6 porphyrin accumulation, flow cytometry, 1 h; hits give low values; fluorescence ratio to DMSO, % at 10 µM; actives 0.19% (n = 360,000);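 active = fluorescence ratio to DMSO below 75%, the collection mean minus 3 SD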;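 also: signal is porphyrin accumulated inside mitochondria; lower ratio means ABCB6 inhibition with less porphyrin fluorescence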
# Arr AP2 block: inhibitors of human beta-arrestin and AP2 interaction; inhibition, % at 10 µM; actives 0.31% (n = 340,000); FITC-arrestin peptide / GST-AP2 beads, flow cytometry; AP2 beta2 appendage carries R879A mutation;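 active = inhibition above a set limit, near 3 SD of compounds lacking own fluorescence, cut at about 54% in these data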
#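 system = GST-tagged AP2 beta2-adaptin appendage (R879A) on 4 µm glutathione beads | reagent = FITC-labelled arrestin peptide probe, 50 nM final | schedule = compound with beads 12 min RT, then probe 1 h RT | signal = HyperCyt-sampled flow cytometry, FL1 channel, ex 488/em 535 nm | read-out = percent response from loss of bead-bound FITC fluorescence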
# Arr-AP2 CP1: inhibitors of human beta-arrestin and AP2 interaction; GST-AP2 beads, FITC arrestin peptide binding, flow cytometry; GST-fused beta2-adaptin appendage, R879A mutant; actives 2% (n = 1,300); shares compounds with Arr AP2 block; AID 504908; inhibition, % at 10 µM;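 active = inhibition above a set limit, roughly 3 SD of non-fluorescent compound noise, cut at about 38% in these data; inactive = inhibition at or below that limit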;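 also: loss of bead fluorescence from 50 nM FITC arrestin peptide bound to appendage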
# Target sequence (P63010 whole entry, looked up, the tested form may be a part, one chain of several): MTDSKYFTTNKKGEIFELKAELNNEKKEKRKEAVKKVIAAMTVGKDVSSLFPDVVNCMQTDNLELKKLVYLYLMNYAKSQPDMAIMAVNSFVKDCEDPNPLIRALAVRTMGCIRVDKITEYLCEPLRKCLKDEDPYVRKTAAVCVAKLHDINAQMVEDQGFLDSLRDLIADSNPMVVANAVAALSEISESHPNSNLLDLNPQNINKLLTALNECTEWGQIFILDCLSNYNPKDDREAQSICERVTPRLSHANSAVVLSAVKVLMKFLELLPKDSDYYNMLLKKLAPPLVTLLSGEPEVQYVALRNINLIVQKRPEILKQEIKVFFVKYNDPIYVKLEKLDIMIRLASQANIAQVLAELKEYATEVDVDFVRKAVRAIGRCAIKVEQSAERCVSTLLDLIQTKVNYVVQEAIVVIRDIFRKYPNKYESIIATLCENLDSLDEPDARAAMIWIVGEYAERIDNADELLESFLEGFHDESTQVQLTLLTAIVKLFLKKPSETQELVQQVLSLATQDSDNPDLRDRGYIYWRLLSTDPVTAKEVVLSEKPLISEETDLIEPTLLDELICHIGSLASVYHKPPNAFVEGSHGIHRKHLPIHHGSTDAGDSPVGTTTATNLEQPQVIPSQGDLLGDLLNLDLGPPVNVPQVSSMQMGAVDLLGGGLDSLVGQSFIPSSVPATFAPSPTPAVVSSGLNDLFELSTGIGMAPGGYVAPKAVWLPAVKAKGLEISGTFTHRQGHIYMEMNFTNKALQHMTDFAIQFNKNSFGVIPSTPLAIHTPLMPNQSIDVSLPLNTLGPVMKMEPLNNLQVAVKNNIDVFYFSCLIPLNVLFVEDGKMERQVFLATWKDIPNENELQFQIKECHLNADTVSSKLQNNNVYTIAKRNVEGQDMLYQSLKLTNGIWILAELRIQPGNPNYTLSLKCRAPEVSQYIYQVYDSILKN
# GST-FITC bead: disrupts GST binding to glutathione beads, arrestin-AP2 artifact; actives 2% (n = 1,300); shares compounds with Arr AP2 block; GST-fluorescein binding to GSH beads, fluorescence, counter-screen; inhibition, % at 10 µM;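 active = inhibition above 50%, about 3 SD of the inhibition seen with non-fluorescent compounds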;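 also: fluorescein maleimide labelled GST captured on 4 micron glutathione beads; higher means more loss of bead fluorescence from quenching or blocked binding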
# Numbers stand for hits; - = inactive; . = no result shown. Most compounds without a hit are left out; they make up all but 0.89% or so of the library.
SMILES,hiPSC survival,PG9 binder,ABCB6 inh MLPCN,Arr AP2 block,Arr-AP2 CP1,GST-FITC bead
CC(=O)c1ccc(OCCCC(=O)Nc2ccc3c(c2)OCCO3)cc1,-,-,-,-,-,-
CC(=O)c1cccc([N+](=O)[O-])c1,-,-,-,-,.,.
COc1cccc(OC)c1C(=O)Nc1cc2c(cc1N1CCOCC1)n(C)c(=O)n2C,-,-,-,-,-,-
COc1ccc(Cl)cc1C(=O)Nc1ccccc1N1CCN(C(=O)C(C)C)CC1,-,-,-,-,.,.
O=C(OCc1nnc(-c2ccccc2)o1)c1ccc([N+](=O)[O-])s1,-,-,-,70,-,-
COc1cc(C(=O)Nc2cc3c(cc2N2CCCCC2)n(C)c(=O)n3C)cc(OC)c1OC,-,-,-,-,-,-
CCN1/C(=C/C=C/c2sc3ccccc3[n+]2CC)Sc2ccccc21,-,.,-,75,-,-
Cn1c(N)c(C(=O)COC(=O)CCC2CCCCC2)c(=O)n(C)c1=O,-,-,-,55,-,-
CCCOc1ccc(C(=O)CCNc2cccc(Cl)c2)cc1,-,-,-,57,-,-
Cc1nc2c(C(=O)O)cnn2c(C)c1Cc1ccccc1F,-,-,-,-,.,.
O=C(NCc1cccnc1)c1ccc(-c2ccc(F)c(F)c2)c2ccoc12,-,-,-,.,.,.
CCCn1c(=O)c2[nH]cnc2n(-c2ccc(Cl)cc2)c1=O,-,-,-,58,-,-
O=C(CN1C(=O)c2ccccc2C1=O)N1CCCCC1,-,-,-,-,.,.
COC(=O)[C@]12C[C@H](CC(=O)N3CCCCC3)C(=O)N(CCC3=CCCCC3)C1=C[C@H](C(C)(C)C)O[C@@H]2C,.,-,.,.,.,.
C=CCNc1cccc2c1S(=O)(=O)N[C@@H](CC(C)C)CO2,.,-,.,.,.,.
COc1ccc(CCCNC(=O)C2CCC(=O)N(Cc3ccccc3F)C2)cc1 (stereo not given),-,-,-,-,-,-
C[C@@H]1CN([C@H](C)CO)C(=O)c2cc(NS(=O)(=O)c3ccccc3)ccc2O[C@@H](C)CCCCO[C@@H]1CN(C)Cc1ccc(Cl)c(Cl)c1,.,-,.,.,.,.
Cc1nc(N2CCN(c3ccccc3)CC2)nc2c1C(=O)CC(C)C2 (stereo not given),-,-,-,-,.,.
Cc1ccc(SCC(=O)NNC(=O)CCS(=O)(=O)c2ccc(C)cc2)cc1,-,-,-,54,-,-
COc1ccc(C(=O)Nc2cc3c(cc2N2CCCCC2)n(C)c(=O)n3C)cc1OC,-,-,-,.,-,.
COC(=O)c1ccc(N2C(=O)CC(N3CCN(c4ccccc4)CC3)C2=O)cc1 (stereo not given),-,-,-,-,.,.
Cc1sc2nc(CN3CCN(S(=O)(=O)c4cccc5nonc45)CC3)[nH]c(=O)c2c1C,-,-,24.0,-,.,.
COc1ccc(C(=O)C(=O)N2CCN(C(=O)c3ccccc3C(F)(F)F)CC2)cc1OC,.,-,.,.,.,.
CC(=O)N1N=C(c2ccc(Br)cc2)CC1c1cn(C)c2ccccc12 (stereo not given),-,-,-,55,-,.
Cc1nnc2n(C3CCCCC3)c(=O)c3c4c(sc3n12)COC(C)(C)C4,21.0,-,-,-,.,.
SMILES,hiPSC survival,PG9 binder,ABCB6 inh MLPCN,Arr AP2 block,Arr-AP2 CP1,GST-FITC bead
CC(=O)N1CCN(c2ccc(N3CCN(Cc4ccccc4)[C@H](C)C3)c(C)c2)[C@H](C)C1,.,-,.,.,.,.
C=CCN=C1NC(c2ccccc2)C(C(=O)OC)=C(C)N1C (stereo not given),.,-,.,.,.,.
CCCc1nc(SCC(=O)Nc2nc3c(s2)CCCC3)c2ccccc2n1,22,-,-,-,.,.
CCCCSCc1ccc(C(=O)O)o1,-,-,-,-,.,.
O=C(NC1CCCCC1)N(Cc1nc2ccccc2c(=O)[nH]1)C1CCCC1,-,-,-,-,.,.
CN[C@H]1C[C@H]2c3[nH]c4c(-c5ccccc5)cccc4c3CCN2C[C@H]1[C@H](C)O,.,-,.,.,.,.
O=C(NCCN1CCC(n2c(=O)[nH]c3cc(Cl)ccc32)CC1)c1ccc(F)cc1,.,-,.,.,.,.
COc1ccc(C(=O)Nc2ccc(N3CCCC3)cc2)cc1Br,-,-,-,-,.,.
Cc1cc(C)cc(NC(=O)Cn2c(=O)oc3cc(S(=O)(=O)N4CC(C)CC(C)C4)ccc32)c1 (stereo not given),-,-,-,97,-,-
COc1cccc(CNC(=O)[C@H]2CCCN2C(=O)[C@H]2CCCN2S(=O)(=O)c2cccc(C)c2)c1,.,-,.,.,.,.
CC(C)N(C[C@@H]1CSCCS(=O)(=O)N1)C(C)C,.,-,.,.,.,.
COC(=O)[C@]12C[C@H](CC(=O)NCc3cccs3)C(=O)N(Cc3ccc4c(c3)OCO4)C1=C[C@H](C(C)(C)C)O[C@@H]2C,.,-,.,.,.,.
O=c1c2c3c(sc2nc2n1CCCCC2)CCC3,-,-,-,104,-,-
COc1ccc(-c2cc(C(F)F)n3ncc(C(=O)NCC4CCCO4)c3n2)cc1 (stereo not given),-,-,-,-,.,.
O=C(NCc1cccc(F)c1)C1CCC(=O)N(CCc2cccc(F)c2)C1 (stereo not given),-,-,-,-,-,.
O=C(N[C@H](C(=O)N1CCC[C@H]1C(=O)NC1CCCC1)C1CCCCC1)c1ccco1,.,-,.,.,.,.
CCCCCCC[C@@H](C/C=C/CCC(=O)N(C)C/C(=C/Cl)C/C(=C\C(=O)N1C[C@H](O)CC1=O)OC)OC,-,-,-,-,.,.
CCOC(=O)N1CCC(NC(=O)c2cc3sccc3n2CC)CC1,-,-,-,-,.,.
CCCCCCC(=O)NC1CCCCN(C)C1=O (stereo not given),.,-,.,.,.,.
COc1ccc2nc(NN=Cc3cccc(C)n3)cc(C)c2c1,.,-,.,.,.,.
COC(=O)c1c(-c2ccco2)csc1NC(=O)C1CC=CCC1C(=O)O (stereo not given),-,9.7,-,-,.,.
COC(=O)c1ccsc1NS(C)(=O)=O,.,-,.,.,.,.
CN1CCN(C(=O)c2ccc3c(Cl)c4c(nc3c2)CCCC4)CC1,-,-,-,64,-,-
Cc1cccc2cc(CN(CC3CCCO3)C(=O)NC3CCCCC3)c(=O)[nH]c12 (stereo not given),-,-,-,-,-,-
CC(=O)C1=C(O)C(=O)N(c2ccc(C(=O)O)cc2)C1c1ccc([N+](=O)[O-])cc1 (stereo not given),-,-,-,-,.,.
Cc1cccc2cc(CN(Cc3ccco3)C(=O)NC3CCCCC3)c(=O)[nH]c12,-,-,-,-,-,-
COc1ccc(CCNCC(O)Cn2c3ccccc3c3ccccc32)cc1OC (stereo not given),-,-,-,58,-,-
